Experimental data published in ChEMBL document CHEMBL3351594, “Cytotoxic dimeric epipolythiodiketopiperazines from the ascomycetous fungus Preussia typharum” (J Nat Prod, 2014).

Tests used:
[1] = Cytotoxicity against human UO31 cells by SRB method; assay type: functional
In short: (§1)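 NCI-60 in vitro screen panel of human tumor lines; GI50 (molar concentration giving 50% growth inhibition) and TGI (total growth inhibition) taken from dose–response data.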

[2] = Cytotoxicity against human UACC62 cells assessed as inhibition of colony formation at 5 nM incubated for 4 hrs followed by compound washout measured after 14 days relative to vehicle-treated control; assay type: functional; conditions: UACC-62
In short: (§2)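 Clonogenic test: 600 UACC-62 cells (RPMI1640, 10% FBS, gentamicin) adhered, exposed 4 h to vehicle (DMSO) or compound, washed with DPBS, fresh medium, grown 14 days; fixed, 0.5% crystal violet in 10% methanol, colonies counted; duplicate/triplicate, n = 2–4 experiments; one-way ANOVA with Dunnett's vs vehicle.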

SK-OV-3 = assay: Resistance ratio of GI50 for human P-gp expressing SKOV3-M6/6 cells to GI50 for human SKOV3 cells; assay type: functional
In short: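 SRB assay in SK-OV-3 and its P-gp/MDR1 single-cell clone SK-OV-3/MDR-1-6/6; GI50 from percent growth dose–response curves, n = 3 or 4 independent experiments; relative resistance taken as ratio of GI50 in the MDR line to parental.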

HCC 2998 = assay: Cytotoxicity against human HCC2998 cells by SRB method; assay type: functional
In short: (§3)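 NCI-60 in vitro drug screening panel. Values are the molar concentrations giving 50% growth inhibition (GI50) and total growth inhibition (TGI).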

NCI-H460 = assay: Cytotoxicity against human NCI-H460 cells by SRB method; assay type: functional; in short: as §3
A549 = assay: Cytotoxicity against human A549 cells by SRB method; assay type: functional; in short: as §3
SF-268 = assay: Cytotoxicity against human SF268 cells by SRB method; assay type: functional; in short: as §3
SF-295 = assay: Cytotoxicity against human SF295 cells by SRB method; assay type: functional; in short: as §3
SK-MEL-28 = assay: Cytotoxicity against human SK-MEL-28 cells by SRB method; assay type: functional; in short: as §3
[3] = Cytotoxicity against human OVCAR5 cells by SRB method; assay type: functional; in short: as §3
RXF 393 = assay: Cytotoxicity against human RXF393 cells by SRB method; assay type: functional; in short: as §3
[4] = Cytotoxicity against human UACC62 cells by SRB method; assay type: functional; in short: as §1
HeLa = assay: Cytotoxicity against human HeLa cells; assay type: functional
SF-539 = assay: Cytotoxicity against human SF539 cells by SRB method; assay type: functional; in short: as §3
[5] = Cytotoxicity against human MIAPaCa2 cells after 24 hrs by MTT assay; assay type: functional, cell-based; conditions: MIA PaCa-2, 24 h
[6] = Antitumor activity against human UACC62 cells xenografted in athymic nude mouse at 1.5 mg/kg, ip administered every 4 days relative to untreated control; assay type: functional, UACC-62; conditions: route intraperitoneal
In short: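 Female athymic nude mice received 2 × 10^6 UACC-62 cells sc into each flank, bilaterally. They were randomized at median tumor volume 150 mm3, n = 5 mice/group. Dosing was ip at 1.5 mg/kg every 4 days, in DMSO–Cremophor (1:1) diluted in 200 μL DPBS (DMSO and Cremophor ≤2.5% final). Tumors were measured twice weekly by caliper. T/C% = (treated final − initial mean volume) ÷ (untreated final − initial) × 100.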

HOP-62 = assay: Cytotoxicity against human HOP62 cells by SRB method; assay type: functional; in short: as §3
UACC-62 = assay: Cytotoxicity against human UACC62 cells assessed as reduction of colony formation incubated for 4 hrs followed by compound washout measured after 14 days relative to vehicle-treated control; assay type: functional, cell-based; in short: as §2
KM12 = assay: Cytotoxicity against human KM12 cells by SRB method; assay type: functional; in short: as §3
CCRF-CEM = assay: Cytotoxicity against human CCRF-CEM cells by SRB method; assay type: functional; in short: as §3
COLO 205 = assay: Cytotoxicity against human COLO205 cells by SRB method; assay type: functional; in short: as §3
[7] = Cytotoxicity against human OVCAR8 cells by SRB method; assay type: functional; in short: as §3
BT-549 = assay: Cytotoxicity against human BT549 cells by SRB method; assay type: functional; in short: as §3
Mus musculus = assay: Toxicity in athymic nude mouse xenografted with human UACC62 cells assessed as rapid and persistent weight loss at 10 mg/kg, ip; assay type: organism-based, UACC-62; design: dose 10 mg/kg, route intraperitoneal; conditions: in vivo
SK-MEL-2 = assay: Cytotoxicity against human SK-MEL-2 cells by SRB method; assay type: functional; in short: as §3
SW-620 = assay: Cytotoxicity against human SW620 cells by SRB method; assay type: functional; in short: as §1
MCF7 = assay: Cytotoxicity against human MCF7 cells by SRB method; assay type: functional; in short: as §3
[8] = Cytotoxicity against human PC3 cells by SRB method; assay type: functional; in short: as §3
Malme-3M = assay: Cytotoxicity against human MALME-3M cells by SRB method; assay type: functional; in short: as §3
HL-60(TB) = assay: Cytotoxicity against human HL-60(TB) cells by SRB method; assay type: functional
In short: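 Tested in the NCI-60 in vitro screening panel. GI50 is the molar concentration giving 50% growth inhibition, and TGI is the molar concentration giving total growth inhibition.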

NCI-H322M = assay: Cytotoxicity against human NCI-H322M cells by SRB method; assay type: functional; in short: as §3
NCI-H23 = assay: Cytotoxicity against human NCI-H23 cells by SRB method; assay type: functional; in short: as §3
LOX IMVI = assay: Cytotoxicity against human LOXIMVI cells by SRB method; assay type: functional; in short: as §3
[9] = read-out: LC50 (the source's name)

CC(C)[C@@]12SS[C@]3(C(=O)N1C)[C@@H](O)[C@]1(C45c6ccccc6N[C@H]4N4C(=O)[C@@]6(CO)SS[C@@]4(C(=O)N6C)[C@H]5O)c4ccccc4N[C@@H]1N3C2=O (stereo not given in full)
GI50 ([1]; UO-31): 0.0098 µM
TGI ([1]; UO-31): 0.0263 µM
CC50 ([1]; UO-31, read-out: LC50 (the source's name)): 0.1 µM
inhibition at 0.005 µM [2]: 38%
Ratio (SK-OV-3): 1.7
GI50 (HCC 2998): 0.0537 µM
TGI (HCC 2998): 0.115 µM
CC50 (HCC 2998; [9]): 0.245 µM
GI50 (NCI-H460): 0.0209 µM
TGI (NCI-H460): 0.0759 µM
CC50 (NCI-H460; [9]): 0.245 µM
GI50 (A549): 0.0263 µM
TGI (A549): 0.0933 µM
CC50 (A549; [9]): 0.263 µM
GI50 (SF-268): 0.0224 µM
TGI (SF-268): 0.107 µM
CC50 (SF-268; [9]): 0.417 µM
GI50 (SF-295): 0.0575 µM
TGI (SF-295): 0.155 µM
CC50 (SF-295; [9]): 0.417 µM
GI50 (SK-MEL-28): 0.0126 µM
TGI (SK-MEL-28): 0.038 µM
CC50 (SK-MEL-28; [9]): 0.135 µM
GI50 ([3]; OVCAR-5): 0.0525 µM
TGI ([3]; OVCAR-5): 0.138 µM
CC50 ([3]; OVCAR-5, read-out: LC50 (the source's name)): 0.363 µM
GI50 (RXF 393): 0.0078 µM
TGI (RXF 393): 0.0148 µM
CC50 (RXF 393; [9]): 0.0282 µM
GI50 ([4]; UACC-62): 0.0182 µM
TGI ([4]; UACC-62): 0.0724 µM
CC50 ([4]; UACC-62, read-out: LC50 (the source's name)): 0.295 µM
GI50 (HeLa): 0.02 µM
GI50 (SF-539): 0.0151 µM
TGI (SF-539): 0.0589 µM
CC50 (SF-539; [9]): 0.2 µM
IC50 [5]: 0.0066 µM
T/C [6]: 67%
GI50 (HOP-62): 0.0117 µM
TGI (HOP-62): 0.0309 µM
CC50 (HOP-62; [9]): 0.11 µM
Activity (UACC-62): Dose-dependent effect
GI50 (KM12): 0.0195 µM
TGI (KM12): 0.0871 µM
CC50 (KM12; [9]): 0.295 µM
GI50 (CCRF-CEM): 0.0093 µM
TGI (CCRF-CEM): 0.038 µM
CC50 (CCRF-CEM; [9]): > 50 µM
GI50 (COLO 205): 0.0148 µM
TGI (COLO 205): 0.049 µM
CC50 (COLO 205; [9]): 0.155 µM
GI50 ([7]; OVCAR-8): 0.0095 µM
TGI ([7]; OVCAR-8): 0.0191 µM
CC50 ([7]; OVCAR-8, read-out: LC50 (the source's name)): 0.038 µM
GI50 (BT-549): 0.0148 µM
TGI (BT-549): 0.0661 µM
CC50 (BT-549; [9]): 0.209 µM
Activity (Mus musculus): 5%
GI50 (SK-MEL-2): 0.0098 µM
TGI (SK-MEL-2): 0.0204 µM
CC50 (SK-MEL-2; [9]): 0.0437 µM
GI50 (SW-620): 0.0083 µM
TGI (SW-620): 0.0316 µM
CC50 (SW-620; [9]): 0.129 µM
GI50 (MCF7): 0.01 µM
TGI (MCF7): 0.055 µM
CC50 (MCF7; [9]): 0.166 µM
GI50 ([8]; PC-3): 0.0155 µM
TGI ([8]; PC-3): 0.0603 µM
CC50 ([8]; PC-3, read-out: LC50 (the source's name)): 0.209 µM
GI50 (Malme-3M): 0.0078 µM
TGI (Malme-3M): 0.0186 µM
CC50 (Malme-3M; [9]): 0.0457 µM
GI50 (HL-60(TB)): 0.0263 µM
TGI (HL-60(TB)): 0.195 µM
CC50 (HL-60(TB); [9]): > 50 µM
GI50 (NCI-H322M): 0.02 µM
TGI (NCI-H322M): 0.102 µM
CC50 (NCI-H322M; [9]): 0.49 µM
GI50 (NCI-H23): 0.0162 µM
TGI (NCI-H23): 0.0562 µM
CC50 (NCI-H23; [9]): 0.234 µM
GI50 (LOX IMVI): 0.0083 µM
TGI (LOX IMVI): 0.0214 µM
CC50 (LOX IMVI; [9]): 0.0468 µM
